A short description of experiment [1]: Inhibition of amyloid beta (1 to 40) aggregation by beta amyloid self seeding radioassay. The gist of the method:
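Aβ(1-40) at 30 μM unlabeled, plus a tracer amount of 125I-Aβ(1-40), incubated with compound in 50 mM NaPi, 150 mM NaCl, 1 M urea, 0.02% w/v NaN3, pH 7.5. Radiolabeled fibrils retained on a 0.2 µm filter were measured. Eight compound concentrations were tested, and IC50 was taken by logit transformation of the titration curves. Values are the average of two separate experiments.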

Experiment [2] in a line: Inhibition of amyloid beta (1 to 40) aggregation by beta amyloid self seeding thioflavin T assay. The gist of the method: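 Compound was incubated with 30 μM Aβ(1-40) in 50 mM NaPi, 150 mM NaCl, 1 M urea, 0.02% w/v NaN3, pH 7.5. Thioflavin T at 5 µM was added after fibril formation, and fluorescence was read as β-sheet fibril content. IC50 came from eight concentrations by logit transformation of the titration curves. Values are the mean of two separate experiments.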

Experiment [3] has as its system Mus musculus. Description: Reduction in senile plaque load in Tg2576 mouse overexpressing human betaAPP695SWE at 60 mg/kg/day, po administered with chow for 7 months. The class given is functional. On the set-up: scale not given: the % may be the effect or the level left.
Experiment [4] relates to Mus musculus. The experiment can be described thus: Reduction in senile plaque load in Tg2576 mouse overexpressing human betaAPP695SWE at 60 mg/kg/day, po administered with chow for 3 months. The class given is functional. Also noted: scale not given: the % may be the effect or the level left.
Experiment [5] deals with Mus musculus. Description: Reduction in mean senile plaque area in Tg2576 mouse overexpressing human betaAPP695SWE at 60 mg/kg/day, po administered with chow. Type of experiment: functional. On the set-up: scale not given: the % may be the effect or the level left.

For orientation: IC50 means the midpoint of a concentration-inhibition curve.

Take `O=C(O)c1ccccc1Nc1ccc(CCCc2ccc(Cl)c(Cl)c2)cc1`: the IC50 was found to be 25 µM in experiment [1] and 1 µM in experiment [2]. The Activity in the experiment with Mus musculus [3] was 47%; with Mus musculus [4], 45%; in the experiment with Mus musculus [5], 2.6%.
